Compound activity (PubChem BioAssay)
miR122 inh: blocks miR-122 activity in Huh7 sensor cells | Huh7 miR-122 Renilla luciferase sensor, 48 h; neutral wells = 0, positive control = 100 | activation (reporter increase), % at 12.5 µM | hit rate 0.3% among 340,000;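 active means mean replicate activation score at least 90 and every replicate individually at or above 90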;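 further: higher luciferase means less miR-122 activity so hits act as miR-122 inhibitors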
Cneo AK release: causes C. neoformans cell lysis; hit rate 0.2% among 360,000; adenylate kinase release luminescence, 4 h; normalised: neutral wells 0, clomiphene wells 100; lysis activity, % at 15 µM; AID 651654;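 active means mean lysis activity across replicates of at least 80%, whatever share of replicates individually reach that level; inactive means mean lysis activity below 80%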
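Schedule: static 4 h at 37 °C with compound, 1 h detection; system: C. neoformans cells; benchmarks: Clomiphene as positive control; buffer or medium: fresh YPD medium; measure: luminescence rise reflecting yeast cell lysis; measured by: luminescent adenylate kinase detection reagent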
CAL PDZ FP-1: blocks peptide binding to human CAL PDZ domain. inhibition, % at 20 µM. Q9HD26. purified CAL PDZ, TMR-peptide fluorescence polarization, 1 h. hit rate 0.02% among 330,000;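 active means highest replicate inhibition of at least 40%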;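 further: plate controls were DMSO neutral control wells for no effect and unlabeled competitor peptide control wells for full effect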
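material = purified tagged CAL PDZ domain construct (CerCALP) | compound dosing = 20 µM, one dose | times = 1 h at RT | measured by = fluorescence polarization from S- and P-plane intensities, G-factor corrected | read-out = inhibition from polarization loss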
PglD DTNB: PglD (C. jejuni) enzyme inhibition; purified PglD enzyme, DTNB colorimetric CoA detection; inhibition, % at 12.5 µM; hit rate 0.098% among 360,000; in the data active means inhibition above about 16%, passing the limit was not always enough
CAL PDZ FP-2: CAL PDZ (human) peptide binding inhibition; Q9HD26; purified CAL PDZ, TMR-peptide fluorescence polarization, 1 h; inhibition, % at 24.9 µM; hit rate 0.92% among 300,000; AID 602252;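 active means mean inhibition of at least 30% with at least half of replicates also reaching 30%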;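 further: 0% = DMSO neutral control and 100% = excess unlabeled competitor peptide PRC23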
The depositor's hits bear a star; . = no result given; [ ] = dose if it differs, or a comment. In the library only some 1.1% were active in any assay of this set; here they are far more common.

SMILES	miR122 inh	Cneo AK release	CAL PDZ FP-1	PglD DTNB	CAL PDZ FP-2
O=C(CC(c1ccccc1)c1ccccc1)Nc1ccncc1	-4.5	-32.4	-2.8	-5.8	81.2*
O=C(COC(=O)c1ccc([N+](=O)[O-])o1)NC1CCCCC1	.	1.9	-1.3	-1.1	12.5
CNC(=O)NC(=O)C(C)OC(=O)c1ccc(Cl)c(S(=O)(=O)Nc2ccc(F)cc2)c1 (stereo unspecified)	215.2*	-2.9	-0.2	-2.6	-3.4
Cc1cccc2[nH]c(CN(C)C(=O)C3CCC(=O)N(C4CC4)C3)nc12 (stereo unspecified)	-2.0	1.2	-1.1	0.7	42.7*
CCc1ccc(-c2cc(C)no2)cc1S(=O)(=O)NCc1ccccc1OC	108.9*	6.0	-2.4	-4.9	22.3
Cc1nn(-c2ccccc2)c(C)c1NC(=O)COC(=O)c1ccc(NC(=O)CC#N)cc1	-4.0	-0.7	-1.8	1.8	-1.6
Cc1ccc(C2CC(c3cccs3)=NN2C(=O)c2ccc(Br)o2)cc1 (stereo unspecified)	0.7	199.9*	-0.5	-2.3	-1.0
COCC(=O)Nc1ccc2c(c1)[C@H]1C[C@H](CC(=O)NCC3CC3)O[C@H](CO)[C@H]1O2	0.7[16.7 µM]	0.8	.	-0.8	.
O=C(Nc1nc2ccc(Cl)cc2s1)c1ccco1	116.1*	-4.5	-3.7	1.4	-4.4
Cc1ccc(S(=O)(=O)Nc2cccc3c2O[C@H](CN(C)C(=O)Nc2ccc(F)cc2)[C@@H](C)CN([C@H](C)CO)C3=O)cc1	44.7[16.7 µM]	0.7	.	0.0	.
CN(C)C(=O)c1cccc(-c2ccc([C@H]3[C@@H](C#N)N(C(=O)C4CCC4)[C@@H]3CO)cc2)c1	.	-4.5	.	-1.1	.
O=c1cc[nH]c2ccc(Cl)cc12	.	0.1	0.1	3.9	0.6
O=C(Nc1cccc(O)c1)c1cc(-c2ccc3c(c2)OCO3)on1	0.7	-3.3	-3.0	-2.0	60.3*
C[C@@H]1CN([C@H](C)CO)C(=O)CCCn2cc(nn2)CO[C@@H]1CN(C)C(=O)CCCN(C)C	10.6[16.7 µM]	105.1*	.	-3.0	.
C[C@@H]1CN([C@H](C)CO)S(=O)(=O)c2ccc(C#CC3CC3)cc2O[C@@H]1CN(C)C(=O)c1ccncc1	-17.4[16.7 µM]	-10.4	.	2.6	.
CCC(=O)N(C)C[C@@H]1Oc2cc(C#CC(C)(C)O)ccc2S(=O)(=O)N([C@@H](C)CO)C[C@H]1C	-3.5[16.7 µM]	93.3*	.	-8.4	.
COCCCNCCCCOc1ccc(Br)cc1Cl	-1.3	4.1	-0.8	0.6	9.6
Cc1c(NC(=O)c2cc(-c3ccc(O)cc3)on2)c(=O)n(-c2ccccc2)n1C	-10.2	0.2	-1.3	4.0	34.9*
N#Cc1cccc(-c2ccc3c(c2)[C@H]2[C@H](CCN2C(=O)C2CCCCC2)[C@@H](CO)N3)c1	4.6[16.7 µM]	-8.0	.	-2.6	.
C[C@@H]1CN([C@H](C)CO)C(=O)CCCn2cc(nn2)CO[C@H]1CN(C)C(=O)CCCN(C)C	-0.1[16.7 µM]	10.2	.	-1.2	.
COc1ccc(N(C(=O)c2snc(C(N)=O)c2N)C(C(=O)NCc2ccccc2)c2ccc(O)cc2)cc1 (stereo unspecified)	.	-1.2	-0.3	3.0	51.4*
O=C(NC(=S)Nc1ccc(Br)cc1)C1CCCCC1	-0.3	-2.2	-0.9	-2.1	-0.9
COc1ccc(N2CCN(C(=S)Nc3cc(C)cc(C)c3)CC2)cc1	-0.2	1.0	-2.0	-3.0	-0.2
COc1ccc(OC)c(/C=C/C(=O)OCC(=O)N2CCCCC2)c1	8.9	6.7	-0.7	7.8	64.2*
O=C(CN1C(=O)NC2(CCCCCC2)C1=O)N1CCN(c2ccc(F)cc2)CC1	2.7	2.0	0.0	-2.2	-1.9
SMILES	miR122 inh	Cneo AK release	CAL PDZ FP-1	PglD DTNB	CAL PDZ FP-2
CCCNC(=O)NNC(=O)c1cc(-c2ccc3c(c2)OCO3)nc2ccccc12	102.2*	-0.7	-2.0	-3.1	-3.1
COc1cccc(-c2nn(-c3ccccc3)cc2C(=O)OCC(=O)Nc2ncc(Cl)cc2Cl)c1	-0.3	0.2	-1.2	-2.3	-2.7
Cc1csc2c(=O)sc(NC(=O)c3ccco3)nc12	117.3*	-1.5	-1.3	-0.2	.
CCN(CC)S(=O)(=O)c1ccc(N2CCOCC2)c(NS(=O)(=O)c2ccc(C(C)C)cc2)c1	105.8*	-2.4	-0.4	5.4	5.4
CC(Oc1ccc(Cl)cc1)c1ccnn1S(=O)(=O)c1ccc(Cl)cc1 (stereo unspecified)	110.8*	-0.2	-2.7	-5.5	-3.6
CN(C)S(=O)(=O)c1ccc2c(c1)nc(CCC(=O)NCc1ccc(Cl)cc1)n2C	11.4	.	0.1	.	4.4
COc1ccc(C(C)NC(=O)c2ccc(Cl)cc2)cc1OC (stereo unspecified)	.	.	1.0	.	-3.0
CCCNC(=O)C[C@@H]1CC[C@@H]2[C@H](COc3ccc(NC(=O)Cc4cccs4)cc3C(=O)N2C)O1	-26.7[16.7 µM]	-4.2	.	1.0	.
O=C(c1cccc(F)c1)N1C[C@@H]2[C@H](c3ccccc31)[C@H](CO)N2Cc1cocn1	78.6[16.7 µM]	82.3*	.	1.7	.
C[C@@H]1CCCCO[C@H](CN(C)C(=O)NC2CCCCC2)[C@@H](C)CN([C@H](C)CO)C(=O)c2cc(NC(=O)Cc3ccccc3)ccc2O1	0.4[16.7 µM]	-3.0	.	0.9	.
COc1ccc(NC(=O)N(C)C[C@H]2Oc3ccc(NC(=O)Nc4cccc5ccccc45)cc3CC(=O)N([C@H](C)CO)C[C@@H]2C)cc1	0.4[16.7 µM]	38.6	.	-1.2	.
CC(C)(C)NC(=O)/C(=C\c1ccccc1F)NC(=O)c1ccc([N+](=O)[O-])cc1	.	.	-1.4	.	70.1*
O=C(C[C@H]1CC[C@@H]2[C@H](COC[C@@H](O)CN2C(=O)c2cnccn2)O1)NCc1ccc(Oc2ccccc2)cc1	-3.5[16.7 µM]	105.2*	.	-1.5	.
Cc1cccc(C)c1N(CC(=O)N1CCOCC1)S(C)(=O)=O	1.2	-1.6	.	7.5	44.3*
O=C(Nc1ccccc1)Nc1ccc2c(c1)[C@@H]1C[C@H](CC(=O)N3CCOCC3)O[C@@H](CO)[C@@H]1O2	-1.0[16.7 µM]	-3.3	.	10.3	.
Cn1nc(C(=O)Nc2ccc(Cl)c(S(=O)(=O)N3CCOCC3)c2)c2ccccc2c1=O	-7.6	1.2	-1.9	1.4	0.3
CCNC(=O)C[C@H]1CC[C@@H]2[C@H](COC[C@H](O)CN2C(=O)CC)O1	-4.9[16.7 µM]	-1.3	.	-1.5	.
O=C(C1CCCCC1)N1[C@@H](CO)[C@@H]2c3ccccc3N(S(=O)(=O)c3ccccc3)C[C@@H]21	-17.2[16.7 µM]	-2.7	.	0.8	.
C[C@H](CO)N1C[C@H](C)[C@@H](CN(C)C(=O)c2ccccc2)Oc2cc(-c3cccc(C#N)c3)ccc2S1(=O)=O	12.5[16.7 µM]	-3.1	.	8.1	.
C[C@H]1CN([C@@H](C)CO)C(=O)c2cc(N(C)C)ccc2O[C@@H]1CN(C)Cc1ccc(C(=O)Nc2ccccc2N)cc1	30.9[16.7 µM]	1.0	.	-1.8	.
O=C(NC(=S)Nc1ccc(Br)cc1)C1CCC1	8.4	146.3*	-2.2	3.8	4.6
COc1ccc(NS(=O)(=O)c2cccc(Cl)c2)cc1S(=O)(=O)N1CCCCC1	438.0*	0.3	-0.6	-1.2	.
Cc1nn(C)c(C)c1/C=N/N=C1\CCC2C3CCc4cc(O)ccc4C3CCC12C (stereo unspecified)	2.6	2.7	-0.7	-0.8	-2.2
CCOc1ccccc1NC(=O)C1CCN(C(=O)Cc2ccccc2)CC1	.	.	8.6	.	56.5*
